# Screens deposited in PubChem by The Scripps Research Institute Molecular Screening Center.
# GPR7 antag = antagonists of human GPR7 (neuropeptides B/W receptor 1); P48145; GPR7-expressing cells, fluorescence antagonist assay; inhibition, % at 4.4 µM; 290,000 compounds, 1.1% hits; AID 1861; in the data active means inhibition above about 16%, passing the limit was not always enough;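 further: cells stimulated with the agonist NPW; 0% = agonist with vehicle and 100% = vehicle without agonist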
# Target sequence (P48145 whole entry, looked up): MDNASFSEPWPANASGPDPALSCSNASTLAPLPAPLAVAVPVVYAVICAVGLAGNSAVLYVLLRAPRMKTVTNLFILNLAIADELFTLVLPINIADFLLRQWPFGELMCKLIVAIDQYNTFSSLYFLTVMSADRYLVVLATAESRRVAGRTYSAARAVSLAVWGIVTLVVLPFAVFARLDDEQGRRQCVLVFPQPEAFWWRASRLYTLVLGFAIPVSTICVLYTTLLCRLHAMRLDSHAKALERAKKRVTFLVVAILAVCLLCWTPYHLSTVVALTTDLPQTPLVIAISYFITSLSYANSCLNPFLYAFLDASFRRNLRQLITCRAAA
# OX1R antag-1 = OX1R (human) antagonism. OX1R-expressing cells, FRET antagonist read-out. inhibition, % at 6.6 µM. 330,000 compounds, 1.8% hits. O43613; in the data active means inhibition mostly above about 38%, no sharp cut-off; inactive means mostly below about 40%;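 further: 0% = agonist challenge alone and 100% = reference antagonist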
# OX1R antag-2 = antagonists of human orexin 1 receptor | CHO/OX1R cells, Fluo-8 calcium fluorescence, orexin A | inhibition, % at 5 µM | 330,000 compounds, 0.43% hits | AID 434989;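 active means inhibition above its plate's threshold, mean inhibition of all tested compounds on the plate plus 3 SD, cut at about 37% in these data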;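 further: 0% = orexin A challenge wells and 100% = SB-334867-A antagonist wells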
# TAAR1 ag = human TAAR1 agonism | CHO RD-HGA16 TAAR1, Fluo-8 calcium fluorescence; vehicle wells 0%, saturating PEA agonist 100% | activation, % at 3 µM | 360,000 compounds, 0.99% hits;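 active means activation above the mean activation of all test compounds in the run plus 3 SD, cut at about 38% in these data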
# Target sequence (Q96RJ0 whole entry, looked up): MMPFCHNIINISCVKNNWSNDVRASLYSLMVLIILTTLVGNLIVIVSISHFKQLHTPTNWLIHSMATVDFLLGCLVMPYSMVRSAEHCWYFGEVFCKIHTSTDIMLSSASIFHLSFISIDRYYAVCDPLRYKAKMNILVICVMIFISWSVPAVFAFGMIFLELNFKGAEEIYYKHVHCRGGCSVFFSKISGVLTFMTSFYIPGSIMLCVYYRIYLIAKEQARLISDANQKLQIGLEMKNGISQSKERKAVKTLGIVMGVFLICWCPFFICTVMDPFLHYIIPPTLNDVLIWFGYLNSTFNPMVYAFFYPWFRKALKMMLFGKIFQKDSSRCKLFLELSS
#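 Benchmarks: low control DMSO, high control PEA (EC100); System: CHO RD-HGA16 cells carrying human TAAR1 plus Gα16; Detection: Fluo-8 fluorescence, 5 s baseline then 140 s kinetic read; Schedule: 17-24 h plating, Fluo-8 75 min 37 °C, 30 min RT; Read-out basis: % activation from peak over basal fluorescence ratio, DMSO-to-PEA scaled.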
# TAAR1 antag = human TAAR1 antagonism; Q96RJ0; CHO RD-HGA16 TAAR1, Fluo-8 calcium fluorescence, antagonist; inhibition, % at 3 µM; 360,000 compounds, 1.5% hits;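 active means inhibition above a per-plate cutoff, the mean inhibition of test compounds on that plate plus 3 SD, cut at about 49% in these data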;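 further: 0% = DMSO plus EC80 beta-PEA response and 100% = DMSO alone without agonist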
#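 System: CHO RD-HGA16 cells bearing hTAAR1. Reagent: EC80 β-phenethylamine stimulus. Schedule: seeding 17-24 h prior, 75-min 37 °C, 30-min RT dye loading. Signal: Fluo-8 intracellular calcium dye fluorescence, real-time kinetic reads. Read-out: % inhibition from peak post-agonist over basal fluorescence ratio. Benchmarks: vehicle wells and EC80 agonist wells. Replicates: n of 1.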
# CHO parental Ca = counter-screen for OX1R antagonists: effect in parental CHO cells; parental CHO-K1, ATP-induced calcium, Fluo-8 fluorescence; inhibition, % at 5.6 µM; 330,000 compounds, 0.63% hits; AID 463079;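 active means inhibition above that plate's mean sample inhibition plus 3 SD, cut at about 26% in these data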;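 further: 0% = ATP-challenged DMSO wells and 100% = DMSO wells without ATP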
#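 Test system: parental CHO cells; detection: calcium-sensitive Fluo-8 fluorescence; evaluation: percent inhibition of calcium signal; also added: ATP as calcium-mobilizing challenge; repeats: one well per compound; control set: ATP-challenged DMSO wells low, unchallenged DMSO wells high; compound: single nominal dose of 5.6 µM per compound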
# nonsel antag count = nonselective antagonist in TAAR1 antagonist counter-screen; counterscreen cell line, calcium fluorescence, antagonist mode; 2,400 compounds, 77% hits; inhibition, % at 3 µM; shares compounds with TAAR1 antag; AID 651780; in the data active means inhibition above about 22%;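 further: CHO-Ga16 host cells stimulated with ATP at an EC80 level; 0% = agonist EC80 plus vehicle and 100% = vehicle without agonist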
# TAAR1 antag conf = human TAAR1 antagonism, confirmed | inhibition, % at 3 µM | TAAR1-expressing cells, fluorescence antagonist read-out | 2,400 compounds, 40% hits | shares compounds with TAAR1 antag; in the data active means inhibition above about 49%;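 further: CHO-Ga16 host cells challenged with agonist PEA near its EC80; 0% = agonist at EC80 plus vehicle and 100% = vehicle with no agonist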
# Ga16 nonsel ag = counter-screen for TAAR1 antagonists: nonselective Ga16 agonists. activation, % at 3 µM. shares compounds with TAAR1 antag. 2,400 compounds, 18% hits. Ga16-expressing cells, calcium fluorescence, agonist counterscreen; in the data active means activation above about 12%;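 further: 0% = vehicle wells and 100% = saturating stimulus response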
# TAAR1 ag count = TAAR1 agonism, antagonist counter-screen; 2,400 compounds, 2% hits; AID 651955; activation, % at 3 µM; hTAAR1 cell line, fluorescence activation, agonist mode; shares compounds with TAAR1 antag; in the data active means activation above about 37%;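 further: CHO cells stably expressing TAAR1 with calcium dye readout; 0% = DMSO vehicle and 100% = full agonist response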
# Numbers without * were called inactive; x = no result given. An excerpt weighted towards active compounds, which were near 4.6% of everything screened.
SMILES,GPR7 antag,OX1R antag-1,OX1R antag-2,TAAR1 ag,TAAR1 antag,CHO parental Ca,nonsel antag count,TAAR1 antag conf,Ga16 nonsel ag,TAAR1 ag count
NC(=O)c1ccsc1NC(=O)COC(=O)/C=C/c1ccccc1,x,40,5,18,79*,-9,41*,74*,17*,36
CCCN(CC(=O)Nc1ccccc1C)C(=O)C1CC(=O)N(c2cccc(C)c2C)C1 (stereo not given),x,8,-9,1,15,-10,x,x,x,x
NS(=O)(=O)c1ccc(CCNC(=O)c2cc(S(=O)(=O)N3CCCCC3)ccc2Cl)cc1,x,x,x,9,-10,x,x,x,x,x
COc1ccccc1NC(=O)C/C(N)=N/OCC(=O)Nc1cccc(Cl)c1,x,7,3,5,0,-14,x,x,x,x
CN(C)S(=O)(=O)c1cc(NC(=O)COC(=O)CC2Sc3ccccc3NC2=O)ccc1Cl (stereo not given),x,14,0,22,62*,-11,31*,38,9,5
O=C(Nc1cccc(-c2nnc(-c3ccco3)o2)c1)C(c1ccccc1)c1ccccc1,-11,41,-4,18,64*,-1,29*,39,2,0
C=C(C)Cn1c(SCC(=O)N/N=C/c2cccc(O)c2)nc2ccccc2c1=O,-7,37,-32,2,2,-20,x,x,x,x
Cc1[nH]c2ccccc2c1C(=O)COC(=O)C1CC(O)CN1S(=O)(=O)c1ccc(Cl)cc1 (stereo not given),x,16,-4,12,44,-22,x,x,x,x
CC(=NO)C1CCC2C3CCC4CC(=NO)CCC4(C)C3C(C)(O)CC12C (stereo not given),x,x,x,15,77*,x,29*,52*,17*,18
CCN(C(=O)COC(=O)/C(C#N)=C/c1ccc(N(C)C)cc1)C1CCS(=O)(=O)C1 (stereo not given),x,8,8,3,-15,-1,x,x,x,x
C=CCNC(=S)N/N=C1\CCS(=O)(=O)c2ccccc21,13,-5,-26,1,2,-4,x,x,x,x
Cc1ccc(S(=O)(=O)NC2CCCC2)cc1C(N)=O,4,0,-23,1,-15,8,x,x,x,x
COc1ccc(NC(=O)CSc2nc3c(c(-c4cccs4)c2C#N)CN(C)CC3)cc1OC,-14,7,-12,1,-3,-8,x,x,x,x
COc1ccc(-c2nc(C(=O)NCC3CCCO3)cc3c2[nH]c2ccccc23)cc1 (stereo not given),-2,22,-11,3,67*,-9,25*,43,4,0
COc1ccc(-c2cc(-c3ccc(O)cc3)nc(N)c2C#N)cc1OC,0,6,-14,13,50*,-18,26*,46,8,15
O=C(CSc1n[nH]c(=O)n1C1CC1)Nc1cc(Cl)ccc1Oc1ccccc1,8,48,20,21,79*,33*,47*,66*,14*,13
COCCn1c(=S)[nH]c2cc(C(=O)N3CCCC(C)C3)ccc2c1=O (stereo not given),-10,1,1,4,-1,-9,x,x,x,x
CCC1CN(C(=O)N2CCC(C(=O)Nc3ccccc3OC)CC2)c2ccccc2O1 (stereo not given),-4,3,-32,14,61*,-21,22*,42,10,13
CC(C)c1cccc(-c2ccc3c(c2)S(=O)(=O)c2cccc(C(=O)NCc4ccccc4)c2C3=O)c1,x,3,-11,7,61*,-6,36*,47,4,2
COc1ccccc1CN1C(=O)[C@@H]2Cc3c([nH]c4ccccc34)C(C)(C)N2C1=O,x,16,0,13,24,-11,x,x,x,x
O=C1C(Cl)=C(O)C2(Cl)C(Cl)=C(Cl)C12Cl (stereo not given),x,x,x,0,12,x,x,x,x,x
COc1cc(NC(=O)c2cc3ccccc3cc2OC)ccc1NC(=O)c1cccs1,-26,45,-28,11,85*,1,23*,51*,9,8
COc1ccc(Cl)cc1Cn1c(C)c(C(=O)NCc2ccc3c(c2)OCCO3)sc1=O,x,x,x,7,56*,x,23*,39,7,7
COc1ccccc1N1CCN(C(=O)CSc2ncnc3scc(-c4ccccc4)c23)CC1,-1,30,-26,3,56*,-39,22*,33,5,10
Fc1cc(F)cc(Nc2nc(Cl)nc(NC3CCCC3)n2)c1,x,9,6,16,56*,-12,17,17,1,2
SMILES,GPR7 antag,OX1R antag-1,OX1R antag-2,TAAR1 ag,TAAR1 antag,CHO parental Ca,nonsel antag count,TAAR1 antag conf,Ga16 nonsel ag,TAAR1 ag count
O=C(Nc1cccc(-c2cnc3ccccc3n2)c1)c1cccc(NC(=O)c2ccco2)c1,-6,49*,6,19,74*,-5,39*,63*,12*,10
Cc1cccc(C(=O)OCC(=O)N2CC(C)CC(C)C2)c1C (stereo not given),x,7,-13,9,37,-18,x,x,x,x
CCCCNC(=O)CSc1nnc(-c2c[nH]c3ccccc23)n1CC1CCCO1 (stereo not given),0,7,-9,x,x,-15,x,x,x,x
O=C(CN1C(=O)NC2(CCCC2)C1=O)Nc1nc(-c2ccc(F)cc2)cs1,-3,31,-34,24,51*,-33,23*,33,10,17
O=C(COC(=O)Cc1ccccc1F)Nc1cc(S(=O)(=O)N2CCOCC2)ccc1N1CCCC1,-3,8,-24,5,-27,-28,x,x,x,x
Cc1cn([C@H]2C[C@H](O)[C@@H](CCC(=O)NCCCn3ccnc3)O2)c(=O)[nH]c1=O,x,2,-19,3,-2,-1,x,x,x,x
O=C(COC(=O)c1cc[n+]([O-])cc1)Nc1ccccc1Sc1ccccc1,-9,13,-14,1,105*,3,11,4,-1,1
CCc1ccc(OCCNC(=O)c2ccccc2SCc2ccccc2)cc1,-13,34,-8,8,61*,18,25*,40,4,2
O=C(COC(=O)CCc1nc2ccccc2s1)Nc1nc(-c2ccccc2)cs1,-9,7,-17,4,55*,-11,33*,37,4,7
O=Cc1ccc(OCC(=O)N2CCOCC2)cc1,-7,12,-12,2,-14,-2,x,x,x,x
